# Source: PubChem BioAssay (several laboratories)
# NR2E3 ag-1 = human photoreceptor-specific nuclear receptor agonism; Q9Y5X4; CHO-S Gal4-NCOR/VP16-NR2E3 two-hybrid, luciferase; inhibition of corepressor binding, % at 3.98 µM; actives 0.35% (n = 360,000); AID 602229;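 active = inhibition above the mean of all tested compounds plus 3 SD, cut at about 70% in these data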;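 note: 0% = DMSO with NR2E3 transfected cells and 100% = cells lacking NR2E3 construct; higher means lower luciferase signal from less NR2E3 corepressor binding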
# GalR3 antag = blocks the human galanin receptor 3; inhibition, % at 3 µM; HEK293 GalR3-CNG cAMP membrane potential fluorescence; galR3 body fused to GalR1 C-terminus; O60755; actives 0.44% (n = 360,000);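 active = inhibition above the screen-wide average plus 3 SD, cut at about 13% in these data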;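 note: forskolin and galanin both at EC90 stimulate the cells; cAMP rise reported by CNG channel membrane potential dye signal; 0% = forskolin plus galanin with DMSO and 100% = forskolin alone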
# CHT inh = inhibits the human high affinity choline transporter. AID 488975. B-score at 10 µM. CHT-expressing cells, membrane potential dye, choline response; stronger effect = lower value. actives 0.86% (n = 310,000);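 active = B-score over 3 SD under the library average, and starting fluorescence ratio not unusually high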;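 note: choline stimulus applied at its EC90 after an EC20 pre-addition; B-score computed on integrated fluorescence ratio after choline addition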
# Target sequence (Q9GZV3 whole entry, looked up): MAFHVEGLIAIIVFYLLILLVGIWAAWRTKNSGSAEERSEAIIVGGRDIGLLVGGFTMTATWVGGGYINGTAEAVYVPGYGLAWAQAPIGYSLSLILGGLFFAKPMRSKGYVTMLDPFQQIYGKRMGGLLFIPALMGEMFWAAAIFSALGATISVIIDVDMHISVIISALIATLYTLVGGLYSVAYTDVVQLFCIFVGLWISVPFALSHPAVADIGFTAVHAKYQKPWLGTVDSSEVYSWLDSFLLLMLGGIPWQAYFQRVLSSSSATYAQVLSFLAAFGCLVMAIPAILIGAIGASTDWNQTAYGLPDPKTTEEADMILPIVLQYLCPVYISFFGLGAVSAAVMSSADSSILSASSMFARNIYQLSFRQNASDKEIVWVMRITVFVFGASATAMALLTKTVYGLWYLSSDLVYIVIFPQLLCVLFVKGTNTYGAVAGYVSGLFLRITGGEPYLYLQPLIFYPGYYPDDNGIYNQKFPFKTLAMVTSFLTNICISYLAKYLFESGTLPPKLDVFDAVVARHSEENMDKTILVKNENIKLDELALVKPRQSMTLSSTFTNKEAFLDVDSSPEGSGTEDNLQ
# NR2E3 ag-2 = agonists of human nuclear receptor NR2E3; inhibition of corepressor binding, % at 4.78 µM; GST-NR2E3/biotin-RetCOR TR-FRET, 1536-well; Q9Y5X4; actives 0.12% (n = 320,000); AID 2300;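 active = percent inhibition above the cutoff of mean plus 3 SD of all tested compounds, set per screening campaign, cut at about 20% in these data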;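 note: 0% = DMSO wells and 100% = biotin wells as full block of FRET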
#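 System: GST-NR2E3 and biotin-RetCOR proteins; probe or stimulus: 7 nM biotin-RetCOR; doses: compound at 4.8 µM, single dose; schedule: Compound–protein incubation for 5 h at 4 °C; detection: time-resolved FRET; read-out: percent inhibition; controls: biotin wells as high control, 0.6% DMSO wells as low control; format: 1536-well plates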
# CHT PAM = allosteric activators of human choline transporter CHT. CHT-expressing cells, membrane potential dye, choline EC20; stronger effect = higher value; LV-AA mutant CHT in HEK293 cells. Q9GZV3. actives 0.49% (n = 310,000). B-score at 10 µM;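 active = initial fluorescence not abnormally high and integrated response B-score, plate-corrected, over 3 SD above library mean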
# NR2F2 inh = NR2F2 (human) inhibition, primary screen; HEK293T NGFI-A luciferase reporter, luminescence; inhibition, % at 8.6 µM; actives 0.7% (n = 370,000);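 active = inhibition above a per-plate cutoff, mean inhibition of test wells between control levels plus 3 SD, cut at about 38% in these data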;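 note: cells cotransfected with COUP-TFII expression vector driving the NGFI-A reporter; 0% = median of COUP-TF2 test wells and 100% = reporter-only cells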
# CHT inh conf = confirmation of human choline transporter CHT inhibitors; AID 493221; shares compounds with CHT inh; CHT activity remaining % of control (stronger effect = lower value), % at 10 µM; CHT-expressing cells, choline membrane potential dye; LV-to-AA substituted CHT, HEK293 cells; actives 70% (n = 2,400);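 active = choline transporter activity left, mean of duplicates at 10 µM, below buffer-only control mean minus 3 SD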;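 note: depolarization triggered by choline at its EC90 following an EC20 pre-addition; 0% = hemicholinium-3 full block and 100% = buffer-only control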
# HEK293 CHT ctr = activity in parental HEK293 cells lacking CHT; membrane potential ratio readout (active if shifted either direction beyond buffer ±3SD; no single direction) at 10 µM; shares compounds with CHT inh; actives 4% (n = 2,400); membrane potential dye, choline response; active = decrease or increase beyond buffer ±3SD;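 note: parental cells lack the transporter so any hit is non-specific; ratio is peak minus trough fluorescence over baseline after EC90 choline challenge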
# Active calls of the source: *; i = inactive; / = no result given. Only some compounds are listed: those with a hit (about 2.3% of all), similar ones and a draw of the others.
SMILES,NR2E3 ag-1,GalR3 antag,CHT inh,NR2E3 ag-2,CHT PAM,NR2F2 inh,CHT inh conf,HEK293 CHT ctr
CC(=O)NN1C(=O)c2ccc(Oc3cccc([N+](=O)[O-])c3)cc2C1=O,-24,0,-8.3*,-2,i,11,23%*,i
CCOC(=O)c1cc2c(=O)n3ccccc3nc2n(C(C)C)c1=NC(=O)c1ccco1,-14,-4,i,-3,i,-4,/,/
CCOC(=O)[C@]12CCCCC/C=C\1N(CCc1ccc(Cl)cc1)C(=O)[C@H]2CC(=O)N1CCCC1,/,/,/,/,/,5,/,/
O=C(Nc1cccc(Oc2ccccc2)c1)C1Cc2c(-c3ccc4c(c3)OCO4)ccnc2O1 (stereo not given),-2,-2,/,/,/,6,/,/
CN(CCc1ccccn1)C(=O)c1cc2ccccn2n1,/,/,/,/,/,7,/,/
O/N=C/c1ccnc(SCc2ccccc2)n1,-108,2,-5.1*,4,i,-8,59%*,i
O=C(O)C1=CC[C@@H](c2ccc(Cl)cc2)N(S(=O)(=O)c2ccc(Cl)cc2)[C@H]1c1ccc(F)cc1,2,-4,-6.3*,-1,i,3,58%*,i
COc1ccc(NC(=O)c2cc3cccc(OC)c3oc2=Nc2ccc(C(=O)O)cc2)cc1OC,-11,-3,/,/,/,8,/,/
O=C(Cc1ccccc1F)c1ccc(O)cc1O,-23,3,-6.2*,-2,i,-24,45%*,i
CCOC(=O)C1(Cc2cccc(OC)c2)CCN(CC2CC=CCC2)CC1 (stereo not given),9,-8,i,-3,i,8,/,/
CCOC(=O)N1CCN(C(=O)c2ccc3c(=O)n(Cc4ccc(Cl)cc4)c(=S)[nH]c3c2)CC1,-24,-3,i,-8,i,-10,/,/
CCCCn1c(CN2CCN(c3cccc(Cl)c3)CC2)nc2c1c(=O)n(C)c(=O)n2C,-14,-6,-13*,-1,i,1,29%*,i
c1ccc(C2CCC3(CC2)CCC3NCc2cccs2)cc1 (stereo not given),/,/,/,/,/,9,/,/
O=S(=O)(Nc1cc(Cl)ccc1-n1cncn1)c1ccccc1Cl,-15,-9,/,1,/,12,/,/
Nc1ncnc2c1ncn2C1OC(CO)C(O)C1O (stereo not given),-8,-13,-10*,4,i,-26,37%*,i
Oc1c(Cl)cc(Cl)cc1C=Nc1ccc2c(c1)OCCO2,34,5,-5.1*,1,i,-5,62%*,i
Cc1ccc(CN2CCCCC(NC(=O)c3ccc(Br)cc3)C2=O)cc1 (stereo not given),/,/,/,/,/,2,/,/
CC(C)CCNC(=O)COc1ccc2c(c1)C(=O)CC(C)(C)O2,-10,-4,i,2,i,-38,/,/
CCN(CC)C(=O)CC[C@H]1CC[C@]2(CCCN(Cc3ccccn3)C2)O1,/,/,/,/,/,-30,/,/
CC(=O)c1ccc(S(=O)(=O)N(C)C(C)CCc2ccco2)cc1 (stereo not given),-34,-11,-5.6*,/,i,8,71%*,i
Brc1ccc(Cn2nnc(-c3ccc(N4CCOCC4)cc3)n2)cc1,/,/,/,/,/,5,/,/
Cc1cc(N2CCN(c3ccccn3)CC2)n2cc(-c3ccccc3)nc2n1,-26,-4,i,4,i,15,/,/
CC1CCCN(C(=S)Nc2ccc(S(=O)(=O)N3CCCCC3)cc2)C1 (stereo not given),12,0,-13*,-5,i,-6,i,i
NC(=O)CSc1nc2ccccc2c(=O)n1CCc1ccccc1,-18,-8,i,1,i,-9,/,/
Cc1ccc(F)cc1NC(=O)c1ccc(NS(=O)(=O)c2ccc(Br)s2)cc1,-6,-10,-7.1*,-2,i,22,50%*,i
